SMILES strings stand for the structures.

As usually defined, the IC50 is the midpoint of a concentration-inhibition curve. One may read the LC50 as the concentration that kills 50% of the test population. A low value points to greater toxicity.

Assay [1] deals with Trypanosoma brucei rhodesiense. As to the kind of experiment: Antitrypanosomal activity against Trypanosoma brucei rhodesiense STIB900 by fluorescence assay. Format: functional, organism-based.
The next assay concerns L6. Kind of assay: Cytotoxicity against rat L6 cells. Format: cell-based. In a few lines: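 Rat skeletal myoblasts (L-6) grown in RPMI 1640 with 10% FBS and 2 mM L-glutamine, exposed to serial dilutions 90 to 0.123 µg/mL at 37 °C, 5% CO2. Alamar Blue (resazurin) read-out by fluorescence (ex 536/em 588 nm) as percent of control cultures; IC50 from sigmoidal inhibition curves.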

Assay [2] concerns Plasmodium falciparum. As to the kind of experiment: Antiplasmodial activity against chloroquine-resistant Plasmodium falciparum K1 assessed as [3H]hypoxanthine incorporation after 48 hrs by beta-plate liquid scintillation counting. Format: functional, organism-based. Summed up:
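K1 strain (chloroquine- and pyrimethamine-resistant) in infected human red blood cells, RPMI 1640 with 5% Albumax, exposed to serial dilutions for 48 h at 37 °C under reduced oxygen. 0.5 µCi [3H]-hypoxanthine then added for a further 24 h. Cells harvested onto glass-fiber filters and counted. CPM expressed as % of untreated controls, IC50 taken from sigmoidal curves. Run in duplicate, repeated once.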

For the next assay, the system named is Thamnocephalus platyurus. As to the kind of experiment: Cytotoxicity against Thamnocephalus platyurus. It counts as functional. In a few lines:
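Instar II-III larvae hatched from cysts, tested in multiwell plates at six concentrations from 1 to 100 µM, in triplicate. Value derived by nonlinear regression.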

For assay [3], the system named is Plasmodium falciparum. As to the kind of experiment: Antiplasmodial activity against Plasmodium falciparum W2. Format: functional, organism-based.
The test system of a further assay is MCF7. Kind of assay: Cytotoxicity against human MCF7 cells. It counts as cell-based.

In the case of `CC[C@H](C)[C@@H]1NC(=O)[C@H]2CSC(=N2)[C@@H]([C@@H](C)CC)NC(=O)c2csc(n2)CNC(=O)[C@H]2N=C1O[C@@H]2C` [AERUCYCLAMIDE A], the values for the IC50 (in assay [1]; in the assay on L6; in the assay with Plasmodium falciparum [2]) were 56.3 µM, above 168 µM and 5 µM, respectively.
As to `CC[C@H](C)[C@@H]1NC(=O)c2csc(n2)[C@@H]([C@@H](C)CC)NC(=O)c2csc(n2)CNC(=O)[C@H]2N=C1O[C@@H]2C` [AERUCYCLAMIDE B], the IC50 in assay [1] worked out at 15.9 µM; with L6 it was 120 µM; in the assay with Plasmodium falciparum [2] it was 0.7 µM.
The compound `CC[C@H](C)[C@H]1NC(=O)c2coc(n2)[C@H](C(C)C)NC(=O)[C@H]2N=C(O[C@@H]2C)[C@H](C)NC(=O)c2csc1n2` [AERUCYCLAMIDE C] had an LC50 in the assay with Thamnocephalus platyurus of 70.5 µM. Moreover, the figures for the IC50 (in assay [1]; in the assay with L6; in the assay with Plasmodium falciparum [2]) were 9.2 µM, 106 µM and 2.3 µM, respectively.
As to `CSCC[C@@H]1NC(=O)c2csc(n2)CNC(=O)[C@H]2N=C(O[C@@H]2C)[C@H](Cc2ccccc2)NC(=O)[C@@H]2CSC1=N2` [AERUCYCLAMIDE D], the IC50 in assay [1] is 50.1 µM; with L6 it was above 153 µM; in the assay with Plasmodium falciparum [2] it was 6.3 µM.
For the compound `Cc1oc2nc1C(=O)N[C@H](C)c1nc(cs1)C(=O)N[C@H](C(C)C)c1nc(cs1)C(=O)N[C@@H]2C` [VENTURAMIDE A], the IC50 was determined as 8.2 µM in the assay with Plasmodium falciparum [3] and 13.1 µM in the assay with MCF7.
For `Cc1oc2nc1C(=O)N[C@H]([C@@H](C)O)c1nc(cs1)C(=O)N[C@H](C(C)C)c1nc(cs1)C(=O)N[C@@H]2C` [VENTURAMIDE B], in that order: 5.2 µM and above 54 µM.

The values are drawn from ChEMBL document CHEMBL1154139, “Isolation of aerucyclamides C and D and structure revision of microcyclamide 7806A: heterocyclic ribosomal peptides from Microcystis aeruginosa PCC 7806 and their antiparasite evaluation” (J Nat Prod, 2008).
